Values after ≈ are worked out from the molar mass of the structure shown. Where two headings read alike, the source gives them in different places.
Assays:
EcFtsZ = EcFtsZ (Escherichia coli, UniProt P0A9A6); assay type: biochemical; conditions: for Inhibition of EcFtsZ GTPase activity with detergent: 0.01% Triton X-100; for Inhibition of EcFtsZ GTPase activity at increasing FtsZ concentrations: increasing protein concentration
BsFtsZ [1] = target: T1, BsFtsZ (Bacillus subtilis, UniProt P17865); assay: Enzyme-coupled GTPase assay, BsFtsZ; assay type: biochemical; conditions: for Inhibition of BsFtsZ GTPase activity: absence of Triton X-100; for Inhibition of BsFtsZ GTPase activity with detergent: 0.01% Triton X-100; for Inhibition of BsFtsZ GTPase activity at increasing FtsZ concentrations: increasing protein concentration
FtsZ [2] = conditions: cited from earlier work
BsFtsZ [3] = target: T1, BsFtsZ; assay: Malachite green GTPase assay, BsFtsZ; assay type: biochemical; conditions: concentrations up to 100 μM
SaFtsZ = SaFtsZ (Staphylococcus aureus, UniProt P0A031); assay: GTPase assay, SaFtsZ; assay type: biochemical
Procedure, shortened: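 Recombinant S. aureus FtsZ (pET11a, E. coli C41(DE3), IPTG 30 °C 5 h) purified by ammonium sulfate and anion exchange; BCA concentration divided by 0.75. 10 μM FtsZ with inhibitor in DMSO, pH 6.5 MES/Mg(OAc)2/KOAc, preincubated 5 min, then GTP added. Coupled: PK/LDH, PEP, NADH, A340 over time at ~25 °C. Malachite green: 30 °C, EDTA-quenched time points, A630 against phosphate standards.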

B. subtilis strain 168 = assay: Antimicrobial activity; assay type: cell-based, Bacillus subtilis
FtsZ [4] = assay: Malachite green GTPase assay under approximate Merck viriditoxin conditions; assay type: biochemical; conditions: up to 128 μM; 50 mM Tris, 34 mM KCl, 0.75 mM Mg(OAc)2, 2.5 mM CaCl2, 50 μg/mL DEAE-Dextran, 37 °C
[5] = Chemical stability on storage; assay type: physicochemical; conditions: degrades if not stored free of solvent and at low temperature
tubulin = conditions: berberine even at high concentration (100 μM); cited from earlier work
Dnm1 = target: T2, Dnm1 (Saccharomyces cerevisiae, UniProt P54861); assay: GTPase activity of the eukaryotic GTPase Dnm1; assay type: biochemical
T2 sequence (P54861 1-757): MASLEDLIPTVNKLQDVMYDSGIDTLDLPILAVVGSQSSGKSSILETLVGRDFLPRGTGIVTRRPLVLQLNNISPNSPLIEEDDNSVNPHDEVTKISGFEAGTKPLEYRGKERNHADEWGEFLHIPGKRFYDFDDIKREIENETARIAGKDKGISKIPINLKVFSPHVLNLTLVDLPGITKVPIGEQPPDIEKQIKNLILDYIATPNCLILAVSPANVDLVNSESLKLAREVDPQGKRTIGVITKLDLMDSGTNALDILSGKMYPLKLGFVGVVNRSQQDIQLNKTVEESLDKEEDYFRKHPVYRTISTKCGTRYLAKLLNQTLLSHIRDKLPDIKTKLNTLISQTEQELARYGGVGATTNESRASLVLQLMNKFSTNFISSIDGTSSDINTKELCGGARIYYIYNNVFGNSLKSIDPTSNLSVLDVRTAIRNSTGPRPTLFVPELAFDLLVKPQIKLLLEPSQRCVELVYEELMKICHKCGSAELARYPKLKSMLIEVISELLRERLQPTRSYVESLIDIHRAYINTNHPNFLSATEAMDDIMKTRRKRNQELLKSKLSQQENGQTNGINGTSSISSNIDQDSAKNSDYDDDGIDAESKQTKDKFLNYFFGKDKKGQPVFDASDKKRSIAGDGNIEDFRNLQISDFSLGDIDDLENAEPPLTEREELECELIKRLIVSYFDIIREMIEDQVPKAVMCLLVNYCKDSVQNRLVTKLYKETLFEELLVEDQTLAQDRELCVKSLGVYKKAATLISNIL

[6] = standard conditions, up to 200 μM

T1 sequence (P17865 whole entry): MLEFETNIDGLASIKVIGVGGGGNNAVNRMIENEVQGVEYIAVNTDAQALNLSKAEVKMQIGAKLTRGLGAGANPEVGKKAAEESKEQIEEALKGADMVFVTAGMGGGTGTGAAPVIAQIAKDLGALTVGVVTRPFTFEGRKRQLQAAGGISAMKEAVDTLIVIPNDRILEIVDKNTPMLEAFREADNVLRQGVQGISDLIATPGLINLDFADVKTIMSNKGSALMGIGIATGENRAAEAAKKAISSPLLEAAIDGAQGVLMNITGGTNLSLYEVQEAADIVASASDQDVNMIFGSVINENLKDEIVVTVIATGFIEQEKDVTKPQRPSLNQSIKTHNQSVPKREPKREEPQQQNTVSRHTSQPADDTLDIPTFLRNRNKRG
Sequence of EcFtsZ (P0A9A6 whole entry): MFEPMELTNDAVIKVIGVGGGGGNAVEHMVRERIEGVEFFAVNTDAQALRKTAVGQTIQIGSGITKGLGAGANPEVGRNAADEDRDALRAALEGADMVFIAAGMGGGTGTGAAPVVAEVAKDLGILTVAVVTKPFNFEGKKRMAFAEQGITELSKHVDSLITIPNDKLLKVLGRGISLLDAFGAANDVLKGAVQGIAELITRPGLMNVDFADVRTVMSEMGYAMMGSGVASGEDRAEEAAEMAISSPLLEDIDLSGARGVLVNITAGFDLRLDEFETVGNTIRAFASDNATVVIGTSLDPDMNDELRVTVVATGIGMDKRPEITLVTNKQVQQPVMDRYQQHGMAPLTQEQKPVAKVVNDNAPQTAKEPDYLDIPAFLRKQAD
Sequence of SaFtsZ (P0A031 whole entry): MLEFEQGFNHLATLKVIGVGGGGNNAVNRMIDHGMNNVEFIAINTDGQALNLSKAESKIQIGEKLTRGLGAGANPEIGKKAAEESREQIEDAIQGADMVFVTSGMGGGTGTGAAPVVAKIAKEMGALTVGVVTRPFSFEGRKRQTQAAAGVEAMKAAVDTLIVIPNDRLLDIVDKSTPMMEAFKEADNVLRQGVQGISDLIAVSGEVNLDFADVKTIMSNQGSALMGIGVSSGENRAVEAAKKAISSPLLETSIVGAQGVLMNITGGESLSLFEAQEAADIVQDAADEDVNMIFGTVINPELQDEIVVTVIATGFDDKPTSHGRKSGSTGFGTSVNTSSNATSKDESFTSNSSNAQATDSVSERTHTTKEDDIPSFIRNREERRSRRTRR

## O=C1CC(c2ccc(O)cc2)Oc2c(Cc3ccccc3O)c(O)c(Cc3ccccc3O)c(O)c21 (stereo not shown) [4′-hydroxydichamanetin]
EcFtsZ
  Inhibition of EcFtsZ GTPase activity: exhibited the published activity
BsFtsZ [1]
  Inhibition of BsFtsZ GTPase activity: exhibited the published activity

## COc1nc2c(=O)[nH]c(N)nc2n1[C@@H]1O[C@H](COP(=O)(O)OP(=O)(O)OP(=O)(O)O)[C@@H](O)[C@H]1O [8-methoxy GTP]
FtsZ [2]
  Concentration at which the GTPase activity of FtsZ is inhibited: 15 µM

## O=C1C[C@@H](c2ccccc2)Oc2c(Cc3ccccc3O)c(O)c(Cc3ccccc3O)c(O)c21 [Dichamanetin]
FtsZ [2]
  Reported activity (FtsZ inhibition): 12.5 µM

## NC(=O)c1c(F)ccc(OCc2nc3cc(Cl)cnc3s2)c1F [PC190723]
BsFtsZ [1]; concentrations up to 100 μM
  Inhibition of BsFtsZ, enzyme-coupled assay: no inhibition
BsFtsZ [3]
  Inhibition of BsFtsZ, malachite green assay: no inhibition
SaFtsZ
  Inhibition of SaFtsZ GTPase activity: no inhibition
SaFtsZ; basal activity ~0.5 GTP/FtsZ/min
  Change of SaFtsZ GTPase activity: dose-dependent and reproducible increase in activity
B. subtilis strain 168
  MIC: 1 µM (≈ 0.356 µg/mL)

## COC(=O)CC1Cc2cc3cc(OC)c(-c4c(OC)cc5cc6c(c(O)c5c4O)C(=O)OC(CC(=O)OC)C6)c(O)c3c(O)c2C(=O)O1 (stereo not shown) [Viriditoxin, viriditoxin]
EcFtsZ; [6]
  Inhibition of E. coli FtsZ: no inhibition
BsFtsZ [1]; [6]
  Inhibition of B. subtilis FtsZ: no inhibition
FtsZ [4]
  Inhibition of FtsZ GTPase under Merck conditions: no inhibition
[5]
  Chemical stability: chemically unstable
FtsZ [2]; read-out: Reported IC50 (FtsZ)
  IC50: 10 µM

## COc1ccc2cc3[n+](cc2c1OC)CCc1cc2c(cc1-3)OCO2 [berberine]
tubulin
  Inhibition of tubulin assembly: does not do so

## C[n+]1cc2c3c(ccc2c2ccc4cc5c(cc4c21)OCO5)OCO3 [sanguinarine]
tubulin
  Inhibition of tubulin assembly: inhibit tubulin assembly

## CC(C)c1c(O)ccc2c1CC[C@H]1C(C)(C)CCC[C@]21C [totarol]
EcFtsZ
  Inhibition of EcFtsZ GTPase activity with detergent: vanished
  Inhibition of EcFtsZ GTPase activity at increasing FtsZ concentrations: decreased nearly to the point of having no effect
EcFtsZ; absence of Triton X-100
  Inhibition of EcFtsZ GTPase activity: reproduce the IC50
BsFtsZ [1]
  Inhibition of BsFtsZ GTPase activity with detergent: vanished
  Inhibition of BsFtsZ GTPase activity: reproduce the IC50
  Inhibition of BsFtsZ GTPase activity at increasing FtsZ concentrations: decreased nearly to the point of having no effect
Dnm1; 0.01% Triton X-100
  Dnm1 GTPase activity on addition of detergent: completely restored
Dnm1; micromolar concentrations, no detergent
  Effect on Dnm1 GTPase activity: significant reduction

## Oc1ccc(Cl)cc1Cc1cc(Cl)cc(Cc2cc(Cl)ccc2O)c1O [zantrin Z1]
EcFtsZ; absence of Triton X-100
  Inhibition of EcFtsZ GTPase activity: exhibited the published activity
BsFtsZ [1]
  Inhibition of BsFtsZ GTPase activity: exhibited the published activity

## Zantrin Z3
EcFtsZ
  Inhibition of EcFtsZ GTPase activity with detergent: maintained
  Inhibition of EcFtsZ GTPase activity at increasing FtsZ concentrations: maintained
EcFtsZ; read-out: IC50 for inhibition of EcFtsZ GTPase activity, no Triton X-100
  IC50: 20 µM
BsFtsZ [1]
  Inhibition of BsFtsZ GTPase activity with detergent: maintained
  Inhibition of BsFtsZ GTPase activity at increasing FtsZ concentrations: maintained
